Experimental data reported in ChEMBL document CHEMBL2346606, “Inhibitors of the TAM subfamily of tyrosine kinases: synthesis and biological evaluation” (Eur J Med Chem, 2013).

Tests used:
[1] = target: T1, Tyrosine-protein kinase ABL1 (Homo sapiens, UniProt P00519); test: Binding affinity to phosphorylated ABL1 (unknown origin) after 1 hr
HT-29 = test: Growth inhibition of human HT-29 cells at 10 uM after 72 hrs by […] assay relative to control; assay type: functional; details: HT-29, 72 h, read-out: GI
Procedure, shortened: (§1)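 HT29, MCF7 and PC-3 cells were grown in RPMI, plated, and treated 24 h later with compound in DMSO at 10^-5 M (DMSO controls, 1% final). After 72 h exposure, MTS reagent was added for 3 h at 37 °C and absorbance read at 490 nm. Proliferation inhibition = [1 − OD treated/OD control] × 100, triplicate experiments.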

[2] = Growth inhibition of African green monkey Vero cells at 10 uM after 72 hrs by […] assay relative to control; assay type: cell-based; details: chlorocebus sabaeus, read-out: GI
Procedure, shortened: (§2)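 KB and Vero cells were grown in D-MEM with 10% FCS and antibiotics under 5% CO2, plated, then dosed 24 h later at 10^-5 M from DMSO (controls 1% DMSO). After 72 h, MTS was added for 3 h at 37 °C and A490 read. Inhibition = (1 − OD treated/OD control) × 100, in triplicate.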

[3] = target: T2, Tyrosine-protein kinase receptor UFO (Homo sapiens, UniProt P30530); test: Binding affinity to AXL (unknown origin) after 1 hr
T2 sequence (P30530 whole entry): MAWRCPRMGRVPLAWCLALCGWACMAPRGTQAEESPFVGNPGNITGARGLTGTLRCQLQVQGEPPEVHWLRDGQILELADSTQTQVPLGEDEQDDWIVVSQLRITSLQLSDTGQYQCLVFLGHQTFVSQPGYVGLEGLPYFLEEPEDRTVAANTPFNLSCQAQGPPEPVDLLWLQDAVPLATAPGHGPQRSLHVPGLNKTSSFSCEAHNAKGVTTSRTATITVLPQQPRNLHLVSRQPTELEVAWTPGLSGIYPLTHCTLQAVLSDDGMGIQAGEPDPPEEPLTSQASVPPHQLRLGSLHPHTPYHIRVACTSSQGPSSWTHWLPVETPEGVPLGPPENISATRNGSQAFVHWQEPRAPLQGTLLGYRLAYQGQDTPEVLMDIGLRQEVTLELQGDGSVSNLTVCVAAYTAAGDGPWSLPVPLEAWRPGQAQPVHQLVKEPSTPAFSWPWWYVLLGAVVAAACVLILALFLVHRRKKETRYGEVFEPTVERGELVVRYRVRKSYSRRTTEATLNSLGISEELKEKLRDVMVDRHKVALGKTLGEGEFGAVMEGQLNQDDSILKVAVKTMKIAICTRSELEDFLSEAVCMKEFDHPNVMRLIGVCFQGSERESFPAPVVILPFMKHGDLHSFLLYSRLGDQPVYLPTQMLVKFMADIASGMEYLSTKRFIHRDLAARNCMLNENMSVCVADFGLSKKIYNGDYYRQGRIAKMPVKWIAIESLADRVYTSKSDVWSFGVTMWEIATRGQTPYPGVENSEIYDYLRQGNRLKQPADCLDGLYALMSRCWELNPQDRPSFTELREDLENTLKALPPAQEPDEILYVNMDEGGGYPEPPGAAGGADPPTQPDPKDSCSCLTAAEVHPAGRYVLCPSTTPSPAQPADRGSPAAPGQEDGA

PC-3 = test: Growth inhibition of human PC3 cells at 10 uM after 72 hrs by […] assay relative to control; assay type: functional; details: PC-3, 72 h, read-out: GI; procedure, shortened: as §1
KB = test: Growth inhibition of human KB cells at 10 uM after 72 hrs by […] relative to control; assay type: functional; details: read-out: GI; procedure, shortened: as §2
[4] = target: T3, Tyrosine-protein kinase Mer (Homo sapiens, UniProt Q12866); test: Binding affinity to MER (unknown origin) after 1 hr
T3 sequence (Q12866 whole entry): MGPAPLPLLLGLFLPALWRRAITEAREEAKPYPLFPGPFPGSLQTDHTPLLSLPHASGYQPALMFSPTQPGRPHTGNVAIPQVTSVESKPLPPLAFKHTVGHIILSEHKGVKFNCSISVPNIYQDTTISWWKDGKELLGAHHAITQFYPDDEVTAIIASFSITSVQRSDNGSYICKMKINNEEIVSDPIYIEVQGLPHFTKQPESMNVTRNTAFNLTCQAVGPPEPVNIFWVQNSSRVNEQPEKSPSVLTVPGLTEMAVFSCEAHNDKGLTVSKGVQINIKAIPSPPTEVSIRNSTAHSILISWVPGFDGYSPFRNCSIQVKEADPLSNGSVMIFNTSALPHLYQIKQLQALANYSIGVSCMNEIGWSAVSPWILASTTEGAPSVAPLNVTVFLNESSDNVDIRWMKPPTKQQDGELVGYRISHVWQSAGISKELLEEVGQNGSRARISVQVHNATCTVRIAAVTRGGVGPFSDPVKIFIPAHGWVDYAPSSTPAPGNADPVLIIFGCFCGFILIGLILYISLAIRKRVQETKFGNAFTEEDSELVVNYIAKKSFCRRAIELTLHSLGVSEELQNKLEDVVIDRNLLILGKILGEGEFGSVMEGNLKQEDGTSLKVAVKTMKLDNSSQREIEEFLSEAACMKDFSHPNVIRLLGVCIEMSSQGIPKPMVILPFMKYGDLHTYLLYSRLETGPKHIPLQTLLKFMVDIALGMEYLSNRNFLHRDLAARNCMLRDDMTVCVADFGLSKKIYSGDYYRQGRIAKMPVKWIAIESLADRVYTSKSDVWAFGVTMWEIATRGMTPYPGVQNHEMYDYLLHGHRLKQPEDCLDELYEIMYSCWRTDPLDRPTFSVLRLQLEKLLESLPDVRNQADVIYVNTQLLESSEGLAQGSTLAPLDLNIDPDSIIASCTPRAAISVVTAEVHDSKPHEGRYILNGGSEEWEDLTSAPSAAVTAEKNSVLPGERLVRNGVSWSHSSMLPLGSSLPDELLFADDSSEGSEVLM

[5] = target: T4, Tyrosine-protein kinase receptor TYRO3 (Homo sapiens, UniProt Q06418); test: Binding affinity to TYRO3 (unknown origin) after 1 hr
T4 sequence (Q06418 whole entry): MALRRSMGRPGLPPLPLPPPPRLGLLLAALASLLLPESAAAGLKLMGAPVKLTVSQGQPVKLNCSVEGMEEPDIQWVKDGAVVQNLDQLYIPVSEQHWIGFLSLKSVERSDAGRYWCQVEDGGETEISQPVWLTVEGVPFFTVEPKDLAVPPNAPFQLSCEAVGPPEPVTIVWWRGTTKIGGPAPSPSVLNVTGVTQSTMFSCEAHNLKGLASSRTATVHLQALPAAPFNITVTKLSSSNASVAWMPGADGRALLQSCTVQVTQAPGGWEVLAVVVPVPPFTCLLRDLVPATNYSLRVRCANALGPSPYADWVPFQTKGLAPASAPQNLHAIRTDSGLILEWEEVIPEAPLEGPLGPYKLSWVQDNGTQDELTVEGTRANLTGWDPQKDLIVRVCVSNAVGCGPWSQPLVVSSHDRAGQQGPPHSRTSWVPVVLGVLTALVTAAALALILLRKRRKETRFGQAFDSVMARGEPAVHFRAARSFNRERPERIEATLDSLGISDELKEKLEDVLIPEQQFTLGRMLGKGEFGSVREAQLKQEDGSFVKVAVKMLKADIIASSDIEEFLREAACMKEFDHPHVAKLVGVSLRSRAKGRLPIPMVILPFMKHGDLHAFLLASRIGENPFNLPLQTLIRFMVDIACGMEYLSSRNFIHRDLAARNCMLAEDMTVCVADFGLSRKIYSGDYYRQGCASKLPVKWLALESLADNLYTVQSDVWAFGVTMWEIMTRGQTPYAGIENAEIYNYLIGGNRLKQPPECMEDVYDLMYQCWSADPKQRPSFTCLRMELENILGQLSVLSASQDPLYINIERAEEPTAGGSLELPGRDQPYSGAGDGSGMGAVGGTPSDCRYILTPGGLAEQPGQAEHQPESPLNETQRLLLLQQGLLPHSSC

[6] = target: Hepatocyte growth factor receptor (Homo sapiens, UniProt P08581); test: Binding affinity to MET (unknown origin) after 1 hr
Hepatocyte growth factor receptor, sequence (P08581 whole entry): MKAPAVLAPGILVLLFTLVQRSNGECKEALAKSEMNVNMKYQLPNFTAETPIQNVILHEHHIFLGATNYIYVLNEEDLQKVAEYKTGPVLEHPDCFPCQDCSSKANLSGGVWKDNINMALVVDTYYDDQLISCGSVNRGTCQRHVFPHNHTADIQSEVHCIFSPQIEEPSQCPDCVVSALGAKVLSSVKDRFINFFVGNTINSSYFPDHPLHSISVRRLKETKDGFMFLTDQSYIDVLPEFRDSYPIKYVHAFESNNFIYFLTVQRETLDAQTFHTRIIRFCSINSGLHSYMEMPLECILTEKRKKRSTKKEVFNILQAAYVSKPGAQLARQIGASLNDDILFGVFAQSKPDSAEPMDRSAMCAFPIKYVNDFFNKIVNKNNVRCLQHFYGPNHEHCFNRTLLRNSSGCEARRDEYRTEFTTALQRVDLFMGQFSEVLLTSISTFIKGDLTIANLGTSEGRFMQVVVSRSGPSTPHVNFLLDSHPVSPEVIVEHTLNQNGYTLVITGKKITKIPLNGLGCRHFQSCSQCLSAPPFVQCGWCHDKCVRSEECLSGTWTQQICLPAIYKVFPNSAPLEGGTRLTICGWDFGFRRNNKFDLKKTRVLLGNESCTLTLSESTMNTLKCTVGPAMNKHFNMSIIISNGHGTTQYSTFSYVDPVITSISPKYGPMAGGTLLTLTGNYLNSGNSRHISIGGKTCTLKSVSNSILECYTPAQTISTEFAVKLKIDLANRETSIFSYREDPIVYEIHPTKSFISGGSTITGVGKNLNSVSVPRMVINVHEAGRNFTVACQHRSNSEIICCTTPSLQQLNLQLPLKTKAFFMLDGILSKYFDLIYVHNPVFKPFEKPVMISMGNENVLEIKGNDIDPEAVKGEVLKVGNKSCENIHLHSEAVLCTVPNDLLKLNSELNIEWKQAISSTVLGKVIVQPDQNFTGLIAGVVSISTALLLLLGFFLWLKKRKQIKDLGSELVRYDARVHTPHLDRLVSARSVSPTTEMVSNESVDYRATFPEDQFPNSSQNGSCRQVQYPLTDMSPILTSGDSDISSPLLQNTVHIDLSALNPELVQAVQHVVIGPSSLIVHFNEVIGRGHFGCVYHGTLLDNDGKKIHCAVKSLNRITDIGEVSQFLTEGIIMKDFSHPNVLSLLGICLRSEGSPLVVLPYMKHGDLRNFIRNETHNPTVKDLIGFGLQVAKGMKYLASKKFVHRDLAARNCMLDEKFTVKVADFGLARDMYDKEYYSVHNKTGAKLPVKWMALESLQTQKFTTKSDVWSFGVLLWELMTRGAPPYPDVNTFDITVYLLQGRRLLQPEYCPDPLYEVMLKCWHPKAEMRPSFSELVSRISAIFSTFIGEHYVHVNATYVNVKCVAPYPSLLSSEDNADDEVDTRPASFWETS

[7] = target: T1, Tyrosine-protein kinase ABL1; test: Binding affinity to non phosphorylated ABL1 (unknown origin) after 1 hr
MCF7 = test: Growth inhibition of human MCF7 cells at 10 uM after 72 hrs by […] assay relative to control; assay type: functional; details: MCF7, 72 h, read-out: GI; procedure, shortened: as §1
[8] = target: T5, Tyrosine-protein kinase receptor TYRO3 (Homo sapiens) (UniProt Q06418); test: Inhibition of TYRO3 (unknown origin) at 200 nM relative to control
T5 sequence (whole entry): T4 sequence (Q06418 whole entry)

[9] = target: T6, Tyrosine-protein kinase Mer (Homo sapiens) (UniProt Q12866); test: Inhibition of MER (unknown origin) at 200 nM relative to control
T6 sequence (whole entry): T3 sequence (Q12866 whole entry)

T1 sequence (P00519 whole entry): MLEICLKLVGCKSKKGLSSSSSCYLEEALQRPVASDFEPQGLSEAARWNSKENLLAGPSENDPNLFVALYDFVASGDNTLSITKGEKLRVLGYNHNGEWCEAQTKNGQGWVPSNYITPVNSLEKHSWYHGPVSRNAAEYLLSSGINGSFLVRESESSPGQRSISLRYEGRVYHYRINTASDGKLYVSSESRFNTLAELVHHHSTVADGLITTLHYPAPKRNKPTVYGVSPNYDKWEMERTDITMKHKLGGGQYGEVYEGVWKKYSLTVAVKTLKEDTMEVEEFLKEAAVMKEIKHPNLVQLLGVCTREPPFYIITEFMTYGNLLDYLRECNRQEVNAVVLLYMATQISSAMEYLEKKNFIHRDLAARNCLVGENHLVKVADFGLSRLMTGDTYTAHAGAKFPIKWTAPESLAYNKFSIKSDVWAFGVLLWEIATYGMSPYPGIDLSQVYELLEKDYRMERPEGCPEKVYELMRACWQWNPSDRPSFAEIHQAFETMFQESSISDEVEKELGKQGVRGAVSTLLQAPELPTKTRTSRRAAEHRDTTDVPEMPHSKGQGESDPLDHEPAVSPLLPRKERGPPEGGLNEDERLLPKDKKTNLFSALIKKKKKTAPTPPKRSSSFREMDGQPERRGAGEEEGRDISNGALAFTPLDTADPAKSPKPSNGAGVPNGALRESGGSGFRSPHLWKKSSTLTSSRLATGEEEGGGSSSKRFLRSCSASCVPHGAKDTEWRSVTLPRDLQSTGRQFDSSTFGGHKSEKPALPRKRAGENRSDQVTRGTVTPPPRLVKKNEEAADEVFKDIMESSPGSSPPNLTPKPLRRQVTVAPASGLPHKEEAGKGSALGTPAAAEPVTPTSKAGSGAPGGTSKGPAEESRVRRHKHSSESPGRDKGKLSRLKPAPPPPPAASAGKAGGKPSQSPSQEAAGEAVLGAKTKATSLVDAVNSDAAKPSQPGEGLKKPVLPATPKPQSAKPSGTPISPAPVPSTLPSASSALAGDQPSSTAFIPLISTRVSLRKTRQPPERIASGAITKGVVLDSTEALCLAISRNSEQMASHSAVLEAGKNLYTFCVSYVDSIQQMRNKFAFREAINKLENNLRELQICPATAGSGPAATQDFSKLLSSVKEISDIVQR

Row | Kd [1] [nM] | Kd [3] [nM] | Kd [4] [nM] | Kd [5] [nM] | Kd [6] [nM] | Kd [7] [nM] | inhibition [8] [%] | inhibition [9] [%] | SMILES | inhibition of growth at 10 µM (HT-29) [%] | inhibition at 72 h, 10 µM [2] [%] | inhibition of growth at 10 µM (PC-3) [%] | inhibition of growth at 10 µM (KB) [%] | inhibition of growth at 10 µM (MCF7) [%]
1 | 40000 | 39 | 42 | 200 | 65 | 6600 |  |  | O=C(Nc1ccc(Oc2ncnc3nc[nH]c23)c(F)c1)c1cccn(-c2ccc(F)cc2)c1=O | < 10 | < 10 | < 10 | < 10 | < 10
2 | 3300 |  |  | 900 | 440 | 320 |  |  | O=C(Nc1ccc(Oc2ncnc3[nH]cnc23)c(F)c1)c1cccn(-c2cccc(F)c2)c1=O | < 10 | < 10 | < 10 | < 10 | < 10
3 |  |  |  | 2900 | 150 |  |  |  | O=C(Nc1ccc(Oc2ncnc3nc[nH]c23)c(F)c1)c1cccn(-c2ccc(C(F)(F)F)cc2)c1=O | < 10 | < 10 | < 10 | < 10 | < 10
4 |  |  |  |  |  |  | > 50 | > 90 | CC(C)[S+]([O-])c1ccccc1Nc1nc(Nc2ccc(CN3CCN(C)CC3)cc2)ncc1Cl (centres undefined) |  |  |  |  | 
5 |  |  |  |  |  |  |  |  | COc1ncccc1C(=O)Nc1cccc(-c2nc3c(Nc4cccc(C(F)(F)F)c4)ncnc3[nH]2)c1 | < 10 | < 10 | < 10 | < 10 | < 10
6 |  |  |  |  |  |  |  |  | COc1ccccc1C(=O)Nc1cccc(-c2nc3c(Nc4cccc(F)c4)ncnc3[nH]2)c1 | < 10 | < 10 | < 10 | < 10 | < 10
7 |  |  |  |  |  |  |  |  | O=C(Nc1cccc(-c2ncnc3[nH]cnc23)c1)c1ccccc1F | < 10 | < 10 | < 10 | < 10 | < 10
8 |  |  |  |  |  |  |  |  | COc1ccccc1C(=O)Nc1cccc(-c2nc3c(Nc4cccc(C(F)(F)F)c4)ncnc3[nH]2)c1 | < 10 | < 10 | < 10 | < 10 | < 10
